Source: ChEMBL document CHEMBL2086248, “Synthesis of some novel 1-(2-naphthyl)-2-(imidazol-1-yl)ethanone oxime ester derivatives and evaluation of their anticonvulsant activity” (Eur J Med Chem, 2012)
Active and inactive are the calls of the source.

Tests used:
Mus musculus [1] = assay: Neurotoxicity in mouse assessed as motor impairment at 300 mg/kg, ip after 0.5 hrs by rotarod test; type: toxicity, organism-based; set-up: dose 300 mg/kg, route intraperitoneal; conditions: in vivo
Procedure, shortened: (§1)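 Swiss albino mice (20-24 g) were dosed ip with a suspension in 30% aqueous PEG 400 and tested 0.5 h or 4 h later. They were placed on a knurled wooden rod 1 inch in diameter, rotating at 6 rpm. Toxicity meant failure to stay on the rod for at least 1 min in each of three trials. Scored as number toxic/number tested (4 mice at 0.5 h, 2 at 4 h).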

Mus musculus [2] = assay: Neurotoxicity in mouse assessed as motor impairment at 30 mg/kg, ip after 4 hrs by rotarod test; type: toxicity, organism-based; set-up: dose 30 mg/kg, route intraperitoneal; conditions: in vivo; procedure, shortened: as §1
Mus musculus [3] = assay: Neurotoxicity in mouse assessed as motor impairment at 100 mg/kg, ip after 0.5 hrs by rotarod test; type: toxicity, organism-based; set-up: dose 100 mg/kg, route intraperitoneal; conditions: in vivo; procedure, shortened: as §1
Mus musculus [4] = assay: Anticonvulsant activity in mouse assessed as protection against subcutaneous pentylenetetrazole-induced seizures at 100 mg/kg, ip after 4 hrs; type: functional, organism-based; set-up: dose 100 mg/kg
Procedure, shortened: (§2)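 Swiss albino mice (20-24 g) were dosed ip with a suspension in 30% aqueous PEG 400 and challenged 0.5 h or 4 h later. Protection meant no threshold seizure (clonic spasms lasting at least 5 s). Scored as number protected/number tested, one mouse per dose and time.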

Mus musculus [5] = assay: Anticonvulsant activity in mouse assessed as protection against maximal electroshock-induced seizures at 300 mg/kg, ip after 4 hrs; type: functional, organism-based; set-up: dose 300 mg/kg
Procedure, shortened: (§3)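 Swiss albino mice (20-24 g) received an ip suspension in 30% aqueous PEG 400 and were tested 0.5 h and 4 h after dosing. Shock was delivered through corneal electrodes from a constant current unit, with 0.9% saline dropped into the eyes first. Protection meant abolition of the hind limb tonic extension. Scored as number protected/number tested, one mouse per dose and time.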

Mus musculus [6] = assay: Neurotoxicity in mouse assessed as motor impairment at 300 mg/kg, ip after 4 hrs by rotarod test; type: toxicity, organism-based; set-up: dose 300 mg/kg, route intraperitoneal; conditions: in vivo; procedure, shortened: as §1
Mus musculus [7] = assay: Neurotoxicity in mouse assessed as motor impairment at 30 mg/kg, ip after 0.5 hrs by rotarod test; type: toxicity, organism-based; set-up: dose 30 mg/kg, route intraperitoneal; conditions: in vivo; procedure, shortened: as §1
Mus musculus [8] = assay: Anticonvulsant activity in mouse assessed as protection against subcutaneous pentylenetetrazole-induced seizures at 100 mg/kg, ip after 0.5 hrs; type: functional, organism-based; set-up: dose 100 mg/kg; procedure, shortened: as §2
Mus musculus [9] = assay: Anticonvulsant activity in mouse assessed as protection against subcutaneous pentylenetetrazole-induced seizures at 30 mg/kg, ip after 4 hrs; type: functional, organism-based; set-up: dose 30 mg/kg; procedure, shortened: as §2
Mus musculus [10] = assay: Anticonvulsant activity in mouse assessed as protection against subcutaneous pentylenetetrazole-induced seizures at 300 mg/kg, ip after 0.5 hrs; type: functional, organism-based; set-up: dose 300 mg/kg; procedure, shortened: as §2
Mus musculus [11] = assay: Anticonvulsant activity in mouse assessed as protection against maximal electroshock-induced seizures at 100 mg/kg, ip after 4 hrs; type: functional, organism-based; set-up: dose 100 mg/kg; procedure, shortened: as §3
Mus musculus [12] = assay: Anticonvulsant activity in mouse assessed as protection against maximal electroshock-induced seizures at 30 mg/kg, ip after 0.5 hrs; type: functional, organism-based; set-up: dose 30 mg/kg; procedure, shortened: as §3
Mus musculus [13] = assay: Anticonvulsant activity in mouse assessed as protection against maximal electroshock-induced seizures at 30 mg/kg, ip after 4 hrs; type: functional, organism-based; set-up: dose 30 mg/kg; procedure, shortened: as §3
Mus musculus [14] = assay: Anticonvulsant activity in mouse assessed as protection against subcutaneous pentylenetetrazole-induced seizures at 300 mg/kg, ip after 4 hrs; type: functional, organism-based; set-up: dose 300 mg/kg; procedure, shortened: as §2
Mus musculus [15] = assay: Anticonvulsant activity in mouse assessed as protection against maximal electroshock-induced seizures at 300 mg/kg, ip after 0.5 hrs; type: functional, organism-based; set-up: dose 300 mg/kg; procedure, shortened: as §3
Mus musculus [16] = assay: Neurotoxicity in mouse assessed as motor impairment at 100 mg/kg, ip after 4 hrs by rotarod test; type: toxicity, organism-based; set-up: dose 100 mg/kg, route intraperitoneal; conditions: in vivo; procedure, shortened: as §1
Mus musculus [17] = assay: Anticonvulsant activity in mouse assessed as protection against subcutaneous pentylenetetrazole-induced seizures at 30 mg/kg, ip after 0.5 hrs; type: functional, organism-based; set-up: dose 30 mg/kg; procedure, shortened: as §2
Mus musculus [18] = assay: Anticonvulsant activity in mouse assessed as protection against maximal electroshock-induced seizures at 100 mg/kg, ip after 0.5 hrs; type: functional, organism-based; set-up: dose 100 mg/kg; procedure, shortened: as §3

| Structure (SMILES) | Activity (Mus musculus [1]) | Activity (Mus musculus [2]) | Activity (Mus musculus [3]) | Activity (Mus musculus [4]) | Activity (Mus musculus [5]) | Activity (Mus musculus [6]) | Activity (Mus musculus [7]) | Activity (Mus musculus [8]) | Activity (Mus musculus [9]) | Activity (Mus musculus [10]) | Activity (Mus musculus [11]) | Activity (Mus musculus [12]) | Activity (Mus musculus [13]) | Activity (Mus musculus [14]) | Activity (Mus musculus [15]) | Activity (Mus musculus [16]) | Activity (Mus musculus [17]) | Activity (Mus musculus [18]) |
| --- | --- | --- | --- | --- | --- | --- | --- | --- | --- | --- | --- | --- | --- | --- | --- | --- | --- | --- |
| CCCC(CCC)C(=O)ON=C(Cn1ccnc1)c1ccc2ccccc2c1.Cl (mixture of isomers) | Non-toxic | Non-toxic | Non-toxic | inactive | Active | Non-toxic | Non-toxic | inactive | inactive | Active | inactive | Active | inactive | Active | Active | Non-toxic | inactive | Active |
| O=C1NC(=O)C(c2ccccc2)(c2ccccc2)N1 [PHENYTOIN] | Toxic | Non-toxic | Non-toxic | inactive | Active | Toxic | Non-toxic | inactive | inactive | inactive | Active | Active | Active | inactive | Active | Toxic | inactive | Active |
| CCC(=O)O/N=C(\Cn1ccnc1)c1ccc2ccccc2c1.Cl | Non-toxic | Non-toxic | Non-toxic | inactive | inactive | Non-toxic | Non-toxic | inactive | inactive | Active | inactive | inactive | inactive | inactive | Active | Non-toxic | inactive | Active |
| CCCC(=O)O/N=C(\Cn1ccnc1)c1ccc2ccccc2c1.Cl | Toxic | Non-toxic | Non-toxic | inactive | Active | Non-toxic | Non-toxic | inactive | inactive | inactive | inactive | Active | inactive | Active | Active | Non-toxic | inactive | Active |
| NC(=O)N1c2ccccc2C=Cc2ccccc21 [CARBAMAZEPINE] | Toxic | Non-toxic | Non-toxic | Active | Active | Non-toxic | Non-toxic | inactive | inactive | Active | Active | Active | inactive | Active | Active | Non-toxic | inactive | Active |
| O=C(O/N=C(\Cn1ccnc1)c1ccc2ccccc2c1)c1ccccc1Cl | Non-toxic | Non-toxic | Non-toxic | inactive | inactive | Non-toxic | Non-toxic | inactive | inactive | inactive | inactive | inactive | inactive | inactive | Active | Non-toxic | inactive | Active |
| CC(C)CC(=O)O/N=C(\Cn1ccnc1)c1ccc2ccccc2c1.Cl | Non-toxic | Non-toxic | Non-toxic | inactive | Active | Non-toxic | Non-toxic | inactive | inactive | inactive | Active | inactive | inactive | inactive | Active | Non-toxic | inactive | Active |
| O=C(O/N=C(\Cn1ccnc1)c1ccc2ccccc2c1)c1ccc(Cl)cc1 | Non-toxic | Non-toxic | Non-toxic | Active | inactive | Non-toxic | Non-toxic | inactive | Active | inactive | inactive | inactive | inactive | Active | inactive | Non-toxic | inactive | inactive |
| O=C(O/N=C(\Cn1ccnc1)c1ccc2ccccc2c1)c1cccc([N+](=O)[O-])c1 | Non-toxic | Non-toxic | Non-toxic | inactive | Active | Non-toxic | Non-toxic | inactive | inactive | inactive | inactive | inactive | inactive | inactive | inactive | Non-toxic | inactive | inactive |
| O=C(O/N=C(\Cn1ccnc1)c1ccc2ccccc2c1)c1cccc(Cl)c1 | Non-toxic | Non-toxic | Non-toxic | inactive | Active | Non-toxic | Non-toxic | inactive | inactive | inactive | Active | inactive | inactive | inactive | Active | Non-toxic | inactive | Active |
| Cc1cccc(C(=O)O/N=C(\Cn2ccnc2)c2ccc3ccccc3c2)c1 | Non-toxic | Non-toxic | Non-toxic | inactive | inactive | Non-toxic | Non-toxic | inactive | inactive | Active | inactive | inactive | inactive | Active | inactive | Non-toxic | inactive | inactive |
| COc1cccc(C(=O)O/N=C(\Cn2ccnc2)c2ccc3ccccc3c2)c1 | Non-toxic | Non-toxic | Non-toxic | inactive | inactive | Non-toxic | Non-toxic | inactive | inactive | inactive | inactive | inactive | inactive | inactive | Active | Non-toxic | inactive | inactive |
